≈ marks a conversion by molar mass, not a printed value. Where “and” joins values, the source holds several entries; their conditions need not be identical. Equal values may be shown once.
Tests used:
[1] = thermodynamic equilibrium solubility in water; assay type: physicochemical; conditions: 25 °C, 24 h
Method in brief: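 Excess solid was added to water, vortexed for 5 min, then shaken at 300 rpm and 25 °C for 24 h. After centrifugation (14 000 rpm, 10 min), the supernatant was quantified by reversed-phase C18 HPLC. Elution used a methanol/0.1% formic acid gradient with photodiode detection and a 37 °C column. Calibration covered 5–160 μg/mL.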

[2] = moisture content by loss on drying; assay type: physicochemical; conditions: at the end of 6 months
Cdk-9 = conditions: read-out: Cdk-9 IC50; cited from earlier work
Cdk-2/A = Cdk-2/A (Homo sapiens, UniProt P24941); experiment: Cdk-2/A radioactive; assay type: biochemical; conditions: read-out: % inhibition (±SD) Cdk-2/A, 500 nM
Method in brief: (§1)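 Radioactive filter-binding kinase assay using 33P-ATP, run at an external kinase-profiling centre, with the test compound at 500 nM. Enzyme activity remaining was expressed as a percentage of control, and % inhibition was calculated as 100 − % enzyme activity.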

[3] = solubility in reaction solvents for scale-up; assay type: physicochemical
[4] = in vitro dissolution under sink conditions; assay type: physicochemical
Method in brief: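 Samples (1 mL) were taken at 15, 30, 60, 120, 240 and 360 min and replaced with fresh prewarmed medium. Samples were filtered (0.45 μm PVDF), diluted in methanol and quantified by HPLC. Runs were in triplicate. AUC0–t was obtained by the trapezoidal rule to the last time point.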

[5] = oral pharmacokinetics in BALB/c mice; assay type: in vivo; conditions: 50 mg/kg
Method in brief: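 Male BALB/c mice aged 8–13 weeks received a single oral dose of 50 mg/kg in 1% v/v Tween 80 + 0.5% w/v sodium CMC. Retro-orbital blood was collected into K2EDTA (n = 3/time point) at 0.25–24 h. Plasma was prepared within 30 min and stored below −60 °C. Plasma was analysed by LC-MS/MS (LLOQ 5.05 ng/mL), and parameters were derived by noncompartmental analysis.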

Cdk-9/T1 = Cdk-9/T1 (Homo sapiens, UniProt P50750); experiment: Cdk-9/T1 radioactive; assay type: biochemical; conditions: read-out: % inhibition (±SD) Cdk-9/T1, 500 nM
Method in brief: as §1

[6] = successive pKa of the acid itself; no reference given; cited from earlier work

Chain of Cdk-9/T1 (P50750 whole entry): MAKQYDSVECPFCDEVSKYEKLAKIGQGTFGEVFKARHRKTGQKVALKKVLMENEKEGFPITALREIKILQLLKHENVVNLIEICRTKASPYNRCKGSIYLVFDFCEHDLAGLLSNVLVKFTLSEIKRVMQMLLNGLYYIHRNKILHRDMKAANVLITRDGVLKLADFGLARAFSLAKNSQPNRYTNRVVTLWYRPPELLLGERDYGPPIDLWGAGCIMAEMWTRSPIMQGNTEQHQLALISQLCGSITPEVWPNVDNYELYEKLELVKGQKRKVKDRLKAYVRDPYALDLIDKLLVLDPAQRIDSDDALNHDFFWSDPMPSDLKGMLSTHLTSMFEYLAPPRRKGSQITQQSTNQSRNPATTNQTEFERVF
Chain of Cdk-9/T1 (O60563 whole entry partner): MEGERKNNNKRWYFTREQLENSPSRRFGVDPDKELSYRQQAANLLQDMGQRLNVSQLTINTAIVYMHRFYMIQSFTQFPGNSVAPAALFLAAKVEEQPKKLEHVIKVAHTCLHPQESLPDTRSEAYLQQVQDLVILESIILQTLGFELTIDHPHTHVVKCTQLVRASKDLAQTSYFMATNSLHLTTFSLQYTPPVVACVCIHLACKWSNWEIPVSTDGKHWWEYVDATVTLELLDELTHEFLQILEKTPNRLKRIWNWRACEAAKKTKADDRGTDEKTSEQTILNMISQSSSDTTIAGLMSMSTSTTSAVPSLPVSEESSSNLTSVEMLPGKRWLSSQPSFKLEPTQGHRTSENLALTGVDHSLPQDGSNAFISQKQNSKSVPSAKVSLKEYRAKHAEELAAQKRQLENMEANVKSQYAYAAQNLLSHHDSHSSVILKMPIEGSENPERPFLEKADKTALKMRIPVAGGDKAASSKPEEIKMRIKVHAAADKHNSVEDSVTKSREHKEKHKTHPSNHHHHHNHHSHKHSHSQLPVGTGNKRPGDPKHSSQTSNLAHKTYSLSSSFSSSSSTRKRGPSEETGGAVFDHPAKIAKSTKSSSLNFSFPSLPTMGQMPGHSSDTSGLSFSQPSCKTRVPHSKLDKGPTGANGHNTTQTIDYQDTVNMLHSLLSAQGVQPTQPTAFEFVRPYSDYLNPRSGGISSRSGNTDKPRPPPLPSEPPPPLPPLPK

thermodynamic equilibrium solubility in water [1] | % moisture content [2] [% w/w] | inhibition at 0.5 µM (Cdk-2/A) [%] | solubility in methanol [3] [mg/mL] | solubility ([3]; methanol, solubility in methanol) [mg/mL] | % drug dissolved in HCl buffer (pH 1.2) at 30 min ([4]; HCl buffer pH 1.2, 0.25% SLS, 30 min) [%] | AUC0–t (mean ± SEM), dissolution in HCl buffer (pH 1.2) ([4]; HCl buffer pH 1.2, 0.25% w/v SLS) [μg/mL min] | dissolution in phosphate buffer (pH 6.8) at the end of 60 min ([4]; phosphate buffer pH 6.8, 0.25% SLS, 60 min) [%] | AUC0–t (mean ± SEM), dissolution in phosphate buffer (pH 6.8) ([4]; phosphate buffer pH 6.8, 0.25% w/v SLS) [μg/mL min] | AUC0–t (mean ± SEM), dissolution in water ([4]; water, 0.25% w/v SLS) [µg·min/mL] | dissolution in water at the end of 120 min ([4]; water, 0.25% w/v SLS, 37 °C, 120 min) [% w/v] | T1/2 [5] [h] | AUC(0-t) ([5]; male, BALB/c, mouse, plasma, po, AUC0–t) [µg·h/mL] | Cmax ([5]; male, BALB/c, mouse, plasma, po, Cmax) [µg/mL] | Tmax ([5]; male, BALB/c, mouse, plasma, po, Tmax) [h] | inhibition at 0.5 µM (Cdk-9/T1) [%] | Compound | IC50 (Cdk-9) [nM] | pKa values of counterions [6]
~0.0086 mg/mL and 0.00861 ± 0.0018 mg/mL | 3.5 | 90 ± 0.2 | 0.5 (≈ 1080 µM) | ~0.5 (≈ 1080 µM) | 83 | 2102.46 ± 80.09 | 63 | 4898.69 ± 317.03 | 3557.23 ± 247.03 | 49 | 1.92 | 2.57 | 0.656 | 1 | 94 ± 0.8 | CN1CC[C@H](c2c(O)cc(O)c3c(=O)cc(/C=C/c4c(Cl)cccc4Cl)oc23)[C@H](O)C1 [IIIM-290, 2-((E)-2,6-Dichlorostyryl)-5,7-dihydroxy-8-((3S,4R)-3-hydroxy-1-methylpiperidin-4-yl)-4H-chromen-4-one] | 1.9 | –
– | – | – | – | – | – | – | – | – | – | – | – | – | – | – | – | O=C(O)CC(O)(CC(=O)O)C(=O)O [citric acid] | – | 3.73
– | – | – | – | – | – | – | – | – | – | – | – | – | – | – | – | Nc1ccc(C(=O)O)cc1 [4-aminobenzoic acid] | – | 2.38

From PMC6072253 (ACS Omega, 2018)
